Measured values: ChEMBL document CHEMBL1134691, “3-Phenyl-5-acyloxymethyl-2H,5H-furan-2-ones: synthesis and biological activity of a novel group of potential antifungal drugs” (2001)
In brackets after ≈: the same amount, converted by molar mass.

Tests used:
Pichia kudriavzevii [1] = experiment: Inhibition of Candida krusei ATCC 6258 growth for 24 hours in vitro.; type: functional; conditions: Pichia kudriavzevii, ATCC 6258, 24 h; read-out: MIC
Outline: (§1)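 NCCLS M27-A broth microdilution in RPMI 1640 with L-glutamine and 0.165 M MOPS, pH 7.0. Isolates kept on Sabouraud dextrose agar. Inoculum 5 × 10^3 cfu/mL final. Compounds were diluted in DMSO (≤2% final) and tested in 2-fold dilutions of 1000–0.24 µmol/L. Incubation at 35 °C, OD540 read at 24 and 48 h. MIC = 80% growth inhibition versus control; assays run twice in duplicate.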

Trichosporon beigelii [2] = experiment: Inhibition of Trichosporon beigelli 1188 for 24 hours in vitro.; type: functional; conditions: Trichosporon beigelii, 24 h; read-out: MIC
Outline: (§2)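 Microdilution following NCCLS M27-A. Medium: RPMI 1640 with L-glutamine, 0.165 M MOPS, pH 7.0. Final inoculum 5 × 10^3 cfu/mL. Compounds dissolved in DMSO, final ≤2%, serially halved from 1000 to 0.24 µmol/L. Incubated at 35 °C and read at 24 and 48 h. MIC defined as 80% inhibition of control growth; run twice in duplicate.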

Candida parapsilosis [3] = experiment: Inhibition of Candida parapsilosis ATCC 22019 growth for 24 hours in vitro.; type: functional; conditions: Lodderomyces parapsilosis, ATCC 22019, 24 h; read-out: MIC; outline: as §1
Pichia kudriavzevii [4] = experiment: Inhibition of Candida krusei E28 growth for 48 hours in vitro.; type: functional; conditions: Pichia kudriavzevii, 48 h; read-out: MIC; outline: as §1
Lichtheimia corymbifera [5] = experiment: In vitro inhibition of Absidia corymbifera 272 growth for 24 hours.; type: functional; conditions: Lichtheimia corymbifera, 24 h; read-out: MIC
Outline: (§3)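 Filamentous isolates tested by microdilution per NCCLS M27-A in RPMI 1640 plus L-glutamine, buffered with 0.165 M MOPS to pH 7.0. Final inoculum 5 × 10^3 cfu/mL. Compounds in DMSO (final ≤2%), 2-fold series over 1000–0.24 µmol/L. Plates held at 35 °C and read visually after 24 and 48 h. MIC taken as 80% inhibition of control growth; determined twice in duplicate.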

Candida parapsilosis [6] = experiment: Inhibition of Candida parapsilosis ATCC 22019 growth for 48 hours in vitro.; type: functional; conditions: Lodderomyces parapsilosis, ATCC 22019, 48 h; read-out: MIC; outline: as §1
Candida albicans [7] = experiment: Inhibition of Candida albicans ATCC 90028 for 48 hours in vitro.; type: functional; conditions: Candida albicans, ATCC 90028, 48 h; read-out: MIC; outline: as §1
Clavispora lusitaniae [8] = experiment: Inhibition of Candida lusitaniae 2446/I growth for 48 hours in vitro.; type: functional; conditions: Clavispora lusitaniae, 48 h; read-out: MIC; outline: as §1
Pichia kudriavzevii [9] = experiment: Inhibition of Candida krusei E28 growth for 24 hours in vitro.; type: functional; conditions: Pichia kudriavzevii, 24 h; read-out: MIC; outline: as §1
Clavispora lusitaniae [10] = experiment: Inhibition of Candida lusitaniae 2446/I growth for 24 hours in vitro.; type: functional; conditions: Clavispora lusitaniae, 24 h; read-out: MIC; outline: as §1
Aspergillus fumigatus [11] = experiment: Inhibition of Aspergillus fumigatus 231 growth for 48 hours in vitro.; type: functional; conditions: Aspergillus fumigatus, 48 h; read-out: MIC; outline: as §3
Pichia kudriavzevii [12] = experiment: Inhibition of Candida krusei ATCC 6258 growth for 48 hours in vitro.; type: functional; conditions: Pichia kudriavzevii, ATCC 6258, 48 h; read-out: MIC; outline: as §1
Nakaseomyces glabratus [13] = experiment: Inhibition of Candida glabrata 20/I growth for 24 hours in vitro.; type: functional; conditions: Nakaseomyces glabratus, 24 h; read-out: MIC; outline: as §1
Candida tropicalis [14] = experiment: Inhibition of Candida tropicalis 156 growth for 24 hours in vitro.; type: functional; conditions: Candida tropicalis, 24 h; read-out: MIC; outline: as §1
Aspergillus fumigatus [15] = experiment: Inhibition of Aspergillus fumigatus 231 growth for 24 hours in vitro.; type: functional; conditions: Aspergillus fumigatus, 24 h; read-out: MIC; outline: as §3
Lichtheimia corymbifera [16] = experiment: In vitro inhibition of Absidia corymbifera 272 growth for 48 hours.; type: functional; conditions: Lichtheimia corymbifera, 48 h; read-out: MIC; outline: as §3
[17] = Inhibition of Trichophyton mentagrophytes 445 growth for 120 hours in vitro.; type: functional, Arthroderma benhamiae; conditions: Trichophyton benhamiae, 120 h; read-out: MIC
Outline: (§4)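 Dermatophyte grown in MOPS-buffered (0.165 M, pH 7.0) RPMI 1640 containing L-glutamine, in an M27-A microdilution format. Inoculum 5 × 10^3 cfu/mL final. Compounds from DMSO stocks (≤2% final), 2-fold dilutions 1000–0.24 µmol/L. Incubated at 35 °C, growth judged visually at 72 and 120 h. MIC endpoint is 80% inhibition relative to control; measured twice in duplicate.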

Nakaseomyces glabratus [18] = experiment: Inhibition of Candida glabrata 20/I growth for 48 hours in vitro.; type: functional; conditions: Nakaseomyces glabratus, 48 h; read-out: MIC; outline: as §1
Trichosporon beigelii [19] = experiment: Inhibition of Trichosporon beigelli 1188 for 48 hours in vitro.; type: functional; conditions: Trichosporon beigelii, 48 h; read-out: MIC; outline: as §2
Candida albicans [20] = experiment: Inhibition of Candida albicans ATCC 44859 growth for 48 hours in vitro.; type: functional; conditions: Candida albicans, ATCC 44859, 48 h; read-out: MIC; outline: as §1
Candida tropicalis [21] = experiment: Inhibition of Candida tropicalis 156 growth for 48 hours in vitro.; type: functional; conditions: Candida tropicalis, 48 h; read-out: MIC; outline: as §1
Candida albicans [22] = experiment: Inhibition of Candida albicans ATCC 90028 for 24 hours in vitro.; type: functional; conditions: Candida albicans, ATCC 90028, 24 h; read-out: MIC; outline: as §1
Candida albicans [23] = experiment: Inhibition of Candida albicans ATCC 44859 growth for 24 hours in vitro.; type: functional; conditions: Candida albicans, ATCC 44859, 24 h; read-out: MIC; outline: as §1
[24] = Inhibition of Trichophyton mentagrophytes 445 growth for 72 hours in vitro.; type: functional, Arthroderma benhamiae; conditions: Trichophyton benhamiae, 72 h; read-out: MIC; outline: as §4

Structure (SMILES) | MIC (Pichia kudriavzevii [1]) [µM] | MIC (Trichosporon beigelii [2]) [µM] | MIC (Candida parapsilosis [3]) [µM] | MIC (Pichia kudriavzevii [4]) [µM] | MIC (Lichtheimia corymbifera [5]) [µM] | MIC (Candida parapsilosis [6]) [µM] | MIC (Candida albicans [7]) [µM] | MIC (Clavispora lusitaniae [8]) [µM] | MIC (Pichia kudriavzevii [9]) [µM] | MIC (Clavispora lusitaniae [10]) [µM] | MIC (Aspergillus fumigatus [11]) [µM] | MIC (Pichia kudriavzevii [12]) [µM] | MIC (Nakaseomyces glabratus [13]) [µM] | MIC (Candida tropicalis [14]) [µM] | MIC (Aspergillus fumigatus [15]) [µM] | MIC (Lichtheimia corymbifera [16]) [µM] | MIC [17] [µM] | MIC (Nakaseomyces glabratus [18]) [µM] | MIC (Trichosporon beigelii [19]) [µM] | MIC (Candida albicans [20]) [µM] | also measured
O=C1OC(COC(=O)c2ccc(Cl)cc2)C=C1c1ccc(Br)cc1 (configuration not stated) | 7.81 (≈ 3.18 µg/mL) | 3.91 (≈ 1.59 µg/mL) | 7.81 (≈ 3.18 µg/mL) | 15.6 (≈ 6.37 µg/mL) | 7.81 (≈ 3.18 µg/mL) | 15.6 (≈ 6.37 µg/mL) | 7.81 (≈ 3.18 µg/mL) | 7.81 (≈ 3.18 µg/mL) | 7.81 (≈ 3.18 µg/mL) | 3.91 (≈ 1.59 µg/mL) | 3.91 (≈ 1.59 µg/mL) | 15.6 (≈ 6.37 µg/mL) | 1.95 (≈ 0.795 µg/mL) | 7.81 (≈ 3.18 µg/mL) | 0.98 (≈ 0.399 µg/mL) | 15.6 (≈ 6.37 µg/mL) | 3.91 (≈ 1.59 µg/mL) | 1.95 (≈ 0.795 µg/mL) | 15.6 (≈ 6.37 µg/mL) | 3.91 (≈ 1.59 µg/mL) | MIC (Candida tropicalis [21]): 15.6 µM (≈ 6.37 µg/mL); MIC (Candida albicans [22]): 3.91 µM (≈ 1.59 µg/mL); MIC (Candida albicans [23]): 1.95 µM (≈ 0.795 µg/mL); MIC [24]: 1.95 µM (≈ 0.795 µg/mL)
O=C1OC(CO)C=C1c1cccc(Cl)c1 (configuration not stated) | 1000 (≈ 225 µg/mL) | 250 (≈ 56.2 µg/mL) | 500 (≈ 112 µg/mL) | > 1000 | 125 (≈ 28.1 µg/mL) | 1000 (≈ 225 µg/mL) | 250 (≈ 56.2 µg/mL) | 1000 (≈ 225 µg/mL) | 1000 (≈ 225 µg/mL) | 250 (≈ 56.2 µg/mL) | 125 (≈ 28.1 µg/mL) | > 1000 | 62.5 (≈ 14 µg/mL) | 500 (≈ 112 µg/mL) | 31.2 (≈ 7.02 µg/mL) | 500 (≈ 112 µg/mL) | 15.6 (≈ 3.51 µg/mL) | 62.5 (≈ 14 µg/mL) | 1000 (≈ 225 µg/mL) | 62.5 (≈ 14 µg/mL) | MIC (Candida tropicalis [21]): > 1000 µM; MIC (Candida albicans [22]): 250 µM (≈ 56.2 µg/mL); MIC (Candida albicans [23]): 31.2 µM (≈ 7.02 µg/mL); MIC [24]: 15.6 µM (≈ 3.51 µg/mL)
COc1ccc(C2=CC(COC(=O)C(C)(C)C)OC2=O)cc1 (configuration not stated) | 62.5 (≈ 19 µg/mL) | 62.5 (≈ 19 µg/mL) | 31.2 (≈ 9.51 µg/mL) | 125 (≈ 38 µg/mL) | 62.5 (≈ 19 µg/mL) | 62.5 (≈ 19 µg/mL) | 31.2 (≈ 9.51 µg/mL) | 31.2 (≈ 9.51 µg/mL) | 62.5 (≈ 19 µg/mL) | 31.2 (≈ 9.51 µg/mL) | 31.2 (≈ 9.51 µg/mL) | 62.5 (≈ 19 µg/mL) | 31.2 (≈ 9.51 µg/mL) | 31.2 (≈ 9.51 µg/mL) | 7.81 (≈ 2.38 µg/mL) | 125 (≈ 38 µg/mL) | 7.81 (≈ 2.38 µg/mL) | 31.2 (≈ 9.51 µg/mL) | 62.5 (≈ 19 µg/mL) | 15.6 (≈ 4.76 µg/mL) | MIC (Candida tropicalis [21]): 62.5 µM (≈ 19 µg/mL); MIC (Candida albicans [22]): 31.2 µM (≈ 9.51 µg/mL); MIC (Candida albicans [23]): 0.98 µM (≈ 0.298 µg/mL); MIC [24]: 7.81 µM (≈ 2.38 µg/mL)
